Values joined by “and” are separate entries in the source; they are usually repeats but may differ in a detail not shown here. Equal entries are not always repeated. “Also recorded” adds a separate entry of the source. Where a SMILES comes first, the peptide text is derived from it. The star is where a group is joined. 5FAM = O=C1OC2(c3ccc(O)cc3Oc3cc(O)ccc32)c2ccc(C(=O)*)cc21
Assays:
Assay type in all cases: in vivo, human
[1] = system: adult patients with head and neck neoplasms undergoing parotidectomy or thyroidectomy
[2] = system: adult patients with head and neck neoplasms; assay: Clinical laboratory assessments
Method in brief: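 Test compound given as a single IV infusion over 30 min on Day 1, at dose tiers of 100–600 mg. Hematology, chemistry, coagulation and urinalysis were run at the preoperative visit, then repeated on Day 1 before dosing and at end of infusion. Histamine, tryptase, C3a and C5 were sampled before, during and after infusion. Further safety labs on Day 15 (±8 days) and Day 28 (+5 days). Summarized descriptively by dose.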

[3] = system: adult patients with head and neck neoplasms; assay: Vital signs, physical examination and 12-lead ECG
[4] = Pharmacokinetics after intravenous infusion
[5] = system: nerves (head and neck surgery); assay: Quantitative image analysis of intraoperative nerve fluorescence; settings: for Background fluorescence, mean pixel intensity (MPI): FL images
Method in brief: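 Paired white-light and fluorescence images taken intraoperatively through a surgical microscope with a yellow 560 fluorescence module. Analysis used the green channel of fluorescence images and 5–20 elliptical ROIs per nerve and per adjacent non-nerve tissue. After background subtraction, SBR = nerve MPI / background MPI. Statistics: Welch ANOVA, Kruskal-Wallis, Wilcoxon rank sum.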

[6] = system: nerves (head and neck surgery); assay: Visualization Scoring System; settings: 500 mg

SMILES: CC(C)[C@H](NC(=O)[C@H](Cc1ccc(O)cc1)NC(=O)[C@H](Cc1ccc(O)cc1)NC(=O)[C@@H]1CCCN1C(=O)[C@H](CCC(=O)O)NC(=O)[C@H](CCC(=O)O)NC(=O)[C@H](Cc1c[nH]c2ccccc12)NC(=O)[C@@H]1CCCN1C(=O)[C@@H](NC(=O)[C@H](CCC(N)=O)NC(=O)c1ccc2c(c1)C(=O)OC21c2ccc(O)cc2Oc2cc(O)ccc21)C(C)C)C(=O)N[C@H](C(=O)N[C@@H](CCCCN)C(=O)N[C@@H](CCCCN)C(=O)N[C@@H](CO)C(=O)N[C@@H](CO)C(=O)NCC(=O)NCC(N)=O)C(C)C [bevonescein] (5FAM-QVPWEEPYYVVKKSSGG-NH2; C-terminus assumed)
- AEs greater than grade 1 attributable to the study drug ([1]; 27 patients): no adverse events greater than grade 1
- AEs assessed as possibly related to the study drug ([1]; 27 subjects, all doses, resolved without intervention): a single adverse event
- Tolerability of preoperative intravenous infusion ([1]; 100-600 mg): well tolerated
- Dose-limiting toxicity (DLT) ([1]; all doses 100-600 mg, single IV infusion over 30 min, 27 patients, NCI CTCAE): no dose-limiting toxicity
- Hematology, chemistry, coagulation, and urinalysis findings ([2]; all patients, as deemed by the investigators): normal ranges or not clinically significant abnormalities
- Tryptase and complements C3a and C5 levels ([2]; during the study): remained stable
- Changes from baseline in vital signs ([3]; all cohorts): no clinically significant or relevant differences
- ECG values ([3]; all patients, 12-lead ECG): normal or non-clinically significant abnormal ECG values
- Increase of mean unbound AUClast over the 6-fold increase in dose ([4]; 100 to 600 mg, bevonescein not bound to plasma or tissue proteins): 6.1 fold
- Free fraction ([4]; from unbound vs total AUClast): approximately 30%
- SBR, FL images ([5]; 500 mg cohort (dose comparison)): 3.0 ± 1.0
- Background fluorescence, mean pixel intensity (MPI) ([5]; 500 mg cohort): 39.5 ± 17
- Signal-to-background ratio (SBR), fluorescence (FL) images ([5]; 500 mg, 54 evaluable nerves in 14 subjects, mean ± SD): 2.1 ± 0.8 and 2.08 ± 0.83
- Fluorescent SBR of nerves, early (1-3 h) versus late (3-5 h) timing cohorts ([5]; 500 mg, infusion to incision, two-sided Wilcoxon rank sum test): not statistically different; also recorded: no significant difference
- Background fluorescence, mean pixel intensity (MPI) ([5]; 600 mg cohort, Welch ANOVA p < 0.01 vs 500 mg): 73.2 ± 34
- SBR, FL images ([5]; 600 mg cohort, Kruskal-Wallis p > 0.05 vs 500 mg): 2.2 ± 1.6
- Improvement in nerve length with FL images, share of subjects (so in the source) [6]: 78%
- Subjects with some improvement in visible nerve length ([6]; 14 subjects): 100%
- Individual nerves with improvement in length measurements ([6]; n = 42/54 nerves, paired FL overlay vs WLR): 78%
